Columns and labels:
BCRP = BCRP (Homo sapiens, UniProt Q9UNQ0); assay: M2 excretion in HeLa1A9 cells after shRNA knock-down of BCRP; assay type: cell-based
Summary of the method: (§1)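 shRNA plasmid against BCRP, MRP1, MRP3 or MRP4 transfected into UGT1A9-expressing HeLa cells, then exposed to 5 μM test compound in HBSS. Medium sampled at 30–120 min with replacement; cells collected at 120 min. UHPLC gave extracellular and intracellular glucuronide, excretion rate, efflux clearance (excretion rate/intracellular concentration) and fraction metabolized (fmet), each compared with control. Triplicate.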

CYP1A1 = CYP1A1 (Homo sapiens, UniProt P04798); assay: Inhibition of CYP1A1; assay type: biochemical
Summary of the method: (§2)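 Recombinant human CYPs at 0.05 mg mL−1 protein, each with its probe substrate near Km: ethoxyresorufin 1 μM (CYP1A1), phenacetin 100 μM (CYP1A2), nifedipine 40 μM (CYP3A4, 3A5). Incubated at 37 °C without (control) or with test compound at 1, 10 and 100 μM. Supernatant analysed by UHPLC-TQD-MS; activity relative to control; triplicate.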

MRP4 = MRP4 (Homo sapiens, UniProt O15439); assay: M2 excretion in HeLa1A9 cells after shRNA knock-down of MRP4; assay type: cell-based; conditions: MRP4 silencing
Summary of the method: as §1

CYP2C9 = CYP2C9 (Homo sapiens, UniProt P11712); assay: Inhibition of CYP2C9; assay type: biochemical
Summary of the method: (§3)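 Recombinant human CYPs at 0.1 mg mL−1 protein, each with its probe substrate near Km: coumarin 100 μM (2A6), bupropion 100 μM (2B6), paclitaxel 60 μM (2C8), tolbutamide 200 μM (2C9), mephenytoin 100 μM (2C19), chlorzoxazone 200 μM (2E1). Incubated at 37 °C with or without test compound at 1, 10 or 100 μM. UHPLC-TQD-MS read-out; triplicate.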

UGT2B15 = UGT2B15 (Homo sapiens, UniProt P54855); assay: Inhibition of UGT2B15; assay type: biochemical; conditions: PI-103 1, 10 and 100 μM
Summary of the method: (§4)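 Recombinant human UGTs screened with probe substrates: β-estradiol for UGT1A1, propofol for 1A9, and 4-methylumbelliferone for 1A3, 1A6, 1A7, 1A8, 1A10, 2B4, 2B7, 2B10, 2B15 and 2B17. Incubated at 37 °C without (control) or with test compound at 1, 10 or 100 μM. Glucuronide formation measured relative to control; triplicate.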

CYP3A5 = CYP3A5 (Homo sapiens, UniProt P20815); assay: Inhibition of CYP3A5; assay type: biochemical; conditions: PI-103 1, 10 and 100 μM
Summary of the method: as §2

HeLa cells = assay: Toxicity of PI-103 in HeLa cells; assay type: cell-based, human; conditions: within the experimental concentrations (maximal 5 μM)
p110β = conditions: cited from earlier work
[1] = test system: normal hematopoietic progenitors; conditions: cited from earlier work
UGT2B4 = UGT2B4 (Homo sapiens, UniProt P06133); assay: Inhibition of UGT2B4; assay type: biochemical; conditions: PI-103 1, 10 and 100 μM
Summary of the method: as §4

CYP2C8 = CYP2C8 (Homo sapiens, UniProt P10632); assay: Inhibition of CYP2C8; assay type: biochemical; conditions: PI-103 1, 10 and 100 μM
Summary of the method: as §3

mice = conditions: cited from earlier work
CYP2A6 = CYP2A6 (Homo sapiens, UniProt P11509); assay: Inhibition of CYP2A6; assay type: biochemical; conditions: PI-103 1, 10 and 100 μM
Summary of the method: as §3

UGT1A6 = UGT1A6 (Homo sapiens, UniProt P19224); assay: Inhibition of UGT1A6; assay type: biochemical
Summary of the method: as §4

DNA-PK = conditions: cited from earlier work
p110γ = conditions: cited from earlier work
UGT2B10 = UGT2B10 (Homo sapiens, UniProt P36537); assay: Inhibition of UGT2B10; assay type: biochemical; conditions: PI-103 1, 10 and 100 μM
Summary of the method: as §4

UGT1A10 = UGT1A10 (Homo sapiens, UniProt Q9HAW8); assay: Inhibition of UGT1A10; assay type: biochemical; conditions: PI-103 1, 10 and 100 μM
Summary of the method: as §4

p110δ = conditions: cited from earlier work
UGT2B7 = target: T1, UGT2B7 (Homo sapiens, UniProt P16662); assay: Inhibition of UGT2B7; assay type: biochemical
T1 sequence (P16662 24-529): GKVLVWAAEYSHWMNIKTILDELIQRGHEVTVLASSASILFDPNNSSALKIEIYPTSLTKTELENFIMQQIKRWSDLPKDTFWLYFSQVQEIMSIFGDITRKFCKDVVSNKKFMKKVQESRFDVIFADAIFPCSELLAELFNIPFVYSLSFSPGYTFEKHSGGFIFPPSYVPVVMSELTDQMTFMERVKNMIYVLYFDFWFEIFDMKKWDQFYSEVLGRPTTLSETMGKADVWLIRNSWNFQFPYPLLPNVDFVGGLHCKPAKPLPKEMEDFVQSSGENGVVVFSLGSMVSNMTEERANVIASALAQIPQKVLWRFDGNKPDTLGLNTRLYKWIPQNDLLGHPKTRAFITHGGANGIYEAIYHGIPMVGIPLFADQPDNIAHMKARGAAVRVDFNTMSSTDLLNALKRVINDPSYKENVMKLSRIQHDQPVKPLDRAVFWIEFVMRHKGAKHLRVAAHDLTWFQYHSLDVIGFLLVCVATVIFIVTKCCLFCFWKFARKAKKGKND
Summary of the method: as §4

MRP1 = MRP1 (Homo sapiens, UniProt P33527); assay: M2 excretion in HeLa1A9 cells after shRNA knock-down of MRP1; assay type: cell-based; conditions: MRP1 partially silenced
Summary of the method: as §1

CYP2C19 = CYP2C19 (Homo sapiens, UniProt P33261); assay: Inhibition of CYP2C19; assay type: biochemical
Summary of the method: as §3

CYP3A4 = CYP3A4 (Homo sapiens, UniProt P08684); assay: Inhibition of CYP3A4; assay type: biochemical; conditions: PI-103 1, 10 and 100 μM
Summary of the method: as §2

UGT2B17 = UGT2B17 (Homo sapiens, UniProt O75795); assay: Inhibition of UGT2B17; assay type: biochemical; conditions: PI-103 1, 10 and 100 μM
Summary of the method: as §4

MRP3 = MRP3 (Homo sapiens, UniProt O15438); assay: M2 excretion in HeLa1A9 cells after shRNA knock-down of MRP3; assay type: cell-based; conditions: MRP3 silenced, p > 0.05
Summary of the method: as §1

UGT1A8 = UGT1A8 (Homo sapiens, UniProt Q9HAW9); assay: Inhibition of UGT1A8; assay type: biochemical; conditions: PI-103 1, 10 and 100 μM
Summary of the method: as §4

UGT1A1 = UGT1A1 (Homo sapiens, UniProt P22309); assay: Inhibition of UGT1A1; assay type: biochemical; conditions: PI-103 1, 10 and 100 μM
Summary of the method: as §4

Chain of CYP2C19 (P33261 whole entry): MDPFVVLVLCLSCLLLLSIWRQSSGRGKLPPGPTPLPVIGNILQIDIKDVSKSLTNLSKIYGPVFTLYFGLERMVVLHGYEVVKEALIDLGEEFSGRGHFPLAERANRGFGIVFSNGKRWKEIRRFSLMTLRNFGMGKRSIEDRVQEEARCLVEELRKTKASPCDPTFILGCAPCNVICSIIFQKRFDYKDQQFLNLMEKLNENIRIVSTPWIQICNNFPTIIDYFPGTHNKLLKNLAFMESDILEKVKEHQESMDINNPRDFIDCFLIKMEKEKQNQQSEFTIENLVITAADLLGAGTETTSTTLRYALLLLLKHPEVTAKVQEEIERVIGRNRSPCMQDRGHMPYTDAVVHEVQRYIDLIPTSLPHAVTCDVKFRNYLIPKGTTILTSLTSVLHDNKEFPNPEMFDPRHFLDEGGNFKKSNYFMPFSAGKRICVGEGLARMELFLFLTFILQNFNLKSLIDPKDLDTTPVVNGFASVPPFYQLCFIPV
Chain of CYP2C9 (P11712 whole entry): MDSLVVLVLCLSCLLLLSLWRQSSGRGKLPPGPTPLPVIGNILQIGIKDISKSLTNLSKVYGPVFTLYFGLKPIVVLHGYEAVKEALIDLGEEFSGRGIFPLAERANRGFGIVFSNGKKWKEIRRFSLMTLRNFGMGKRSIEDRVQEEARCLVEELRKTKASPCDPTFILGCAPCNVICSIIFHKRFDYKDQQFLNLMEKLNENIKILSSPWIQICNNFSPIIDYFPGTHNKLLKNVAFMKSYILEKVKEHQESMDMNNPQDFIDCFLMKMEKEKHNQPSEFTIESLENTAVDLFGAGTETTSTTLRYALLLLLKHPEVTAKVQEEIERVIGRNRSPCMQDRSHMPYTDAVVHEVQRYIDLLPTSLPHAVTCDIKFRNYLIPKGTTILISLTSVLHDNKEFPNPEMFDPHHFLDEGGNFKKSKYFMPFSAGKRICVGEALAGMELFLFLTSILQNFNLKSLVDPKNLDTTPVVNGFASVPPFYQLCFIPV
Chain of CYP1A1 (P04798 whole entry): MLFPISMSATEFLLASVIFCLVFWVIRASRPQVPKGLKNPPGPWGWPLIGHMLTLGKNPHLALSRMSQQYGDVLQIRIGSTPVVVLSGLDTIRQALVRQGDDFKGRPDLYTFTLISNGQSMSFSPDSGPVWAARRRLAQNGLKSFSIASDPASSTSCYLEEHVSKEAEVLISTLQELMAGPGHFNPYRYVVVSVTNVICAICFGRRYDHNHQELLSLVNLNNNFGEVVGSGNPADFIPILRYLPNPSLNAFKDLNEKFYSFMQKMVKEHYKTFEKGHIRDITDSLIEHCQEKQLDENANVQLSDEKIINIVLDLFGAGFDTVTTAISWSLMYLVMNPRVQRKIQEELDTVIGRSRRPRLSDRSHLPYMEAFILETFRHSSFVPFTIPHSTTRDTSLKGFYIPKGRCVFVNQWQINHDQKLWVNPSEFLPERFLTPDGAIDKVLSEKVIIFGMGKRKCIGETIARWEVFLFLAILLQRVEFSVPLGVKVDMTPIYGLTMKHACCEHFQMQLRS
Chain of CYP3A5 (P20815 whole entry): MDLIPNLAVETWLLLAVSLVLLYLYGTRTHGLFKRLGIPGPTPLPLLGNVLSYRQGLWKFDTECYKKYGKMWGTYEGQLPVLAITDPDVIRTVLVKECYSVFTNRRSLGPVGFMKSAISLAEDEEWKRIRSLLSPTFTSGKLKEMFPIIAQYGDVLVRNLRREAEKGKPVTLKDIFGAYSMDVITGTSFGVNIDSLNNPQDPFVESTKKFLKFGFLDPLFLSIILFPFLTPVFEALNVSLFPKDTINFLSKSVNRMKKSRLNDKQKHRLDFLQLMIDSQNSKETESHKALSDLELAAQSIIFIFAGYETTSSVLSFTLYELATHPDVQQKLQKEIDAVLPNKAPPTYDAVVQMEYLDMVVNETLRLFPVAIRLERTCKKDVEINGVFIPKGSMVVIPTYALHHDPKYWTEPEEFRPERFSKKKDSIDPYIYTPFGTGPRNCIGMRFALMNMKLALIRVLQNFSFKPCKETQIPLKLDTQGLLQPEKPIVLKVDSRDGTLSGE
Chain of UGT2B15 (P54855 24-530): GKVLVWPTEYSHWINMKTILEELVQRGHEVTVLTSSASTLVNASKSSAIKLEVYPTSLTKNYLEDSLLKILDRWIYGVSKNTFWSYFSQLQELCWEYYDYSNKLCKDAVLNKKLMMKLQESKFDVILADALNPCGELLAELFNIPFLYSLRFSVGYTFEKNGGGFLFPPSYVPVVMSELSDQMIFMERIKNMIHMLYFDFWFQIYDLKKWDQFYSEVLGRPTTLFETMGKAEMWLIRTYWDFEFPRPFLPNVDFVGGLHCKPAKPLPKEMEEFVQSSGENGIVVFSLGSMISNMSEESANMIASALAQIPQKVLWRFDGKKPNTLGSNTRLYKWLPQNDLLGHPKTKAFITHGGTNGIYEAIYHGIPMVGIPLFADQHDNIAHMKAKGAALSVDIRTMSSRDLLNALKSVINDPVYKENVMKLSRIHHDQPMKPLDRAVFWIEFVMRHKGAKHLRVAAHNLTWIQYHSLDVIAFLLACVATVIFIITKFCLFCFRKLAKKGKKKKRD
Chain of UGT1A8 (Q9HAW9 26-530): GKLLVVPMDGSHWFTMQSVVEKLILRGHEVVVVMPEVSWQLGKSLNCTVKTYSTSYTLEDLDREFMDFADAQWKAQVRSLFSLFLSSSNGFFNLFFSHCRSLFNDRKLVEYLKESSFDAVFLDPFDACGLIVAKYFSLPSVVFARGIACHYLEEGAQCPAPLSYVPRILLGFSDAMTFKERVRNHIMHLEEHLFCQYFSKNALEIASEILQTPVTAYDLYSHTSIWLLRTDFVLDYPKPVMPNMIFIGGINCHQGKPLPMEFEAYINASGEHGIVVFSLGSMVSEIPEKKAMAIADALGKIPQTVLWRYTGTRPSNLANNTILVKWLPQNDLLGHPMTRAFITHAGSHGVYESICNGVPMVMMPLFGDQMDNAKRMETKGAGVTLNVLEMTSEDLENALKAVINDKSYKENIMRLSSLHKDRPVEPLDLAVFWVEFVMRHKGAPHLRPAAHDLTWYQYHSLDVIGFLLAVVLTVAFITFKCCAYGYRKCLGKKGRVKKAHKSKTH
Chain of UGT2B10 (P36537 24-528): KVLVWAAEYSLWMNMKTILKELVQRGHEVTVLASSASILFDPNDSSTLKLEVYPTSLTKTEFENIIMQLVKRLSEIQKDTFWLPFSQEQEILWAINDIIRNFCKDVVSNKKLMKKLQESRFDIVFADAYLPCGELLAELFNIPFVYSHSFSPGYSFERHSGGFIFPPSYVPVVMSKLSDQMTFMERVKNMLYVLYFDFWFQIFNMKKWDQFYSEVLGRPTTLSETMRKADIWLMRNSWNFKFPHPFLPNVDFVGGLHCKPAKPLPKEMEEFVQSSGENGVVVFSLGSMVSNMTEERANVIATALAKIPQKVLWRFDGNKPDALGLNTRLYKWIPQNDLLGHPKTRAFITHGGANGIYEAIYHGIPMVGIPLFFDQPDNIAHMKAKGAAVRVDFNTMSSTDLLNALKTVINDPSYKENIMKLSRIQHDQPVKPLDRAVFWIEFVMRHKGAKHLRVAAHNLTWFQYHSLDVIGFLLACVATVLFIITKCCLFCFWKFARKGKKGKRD
Chain of MRP3 (O15438 whole entry): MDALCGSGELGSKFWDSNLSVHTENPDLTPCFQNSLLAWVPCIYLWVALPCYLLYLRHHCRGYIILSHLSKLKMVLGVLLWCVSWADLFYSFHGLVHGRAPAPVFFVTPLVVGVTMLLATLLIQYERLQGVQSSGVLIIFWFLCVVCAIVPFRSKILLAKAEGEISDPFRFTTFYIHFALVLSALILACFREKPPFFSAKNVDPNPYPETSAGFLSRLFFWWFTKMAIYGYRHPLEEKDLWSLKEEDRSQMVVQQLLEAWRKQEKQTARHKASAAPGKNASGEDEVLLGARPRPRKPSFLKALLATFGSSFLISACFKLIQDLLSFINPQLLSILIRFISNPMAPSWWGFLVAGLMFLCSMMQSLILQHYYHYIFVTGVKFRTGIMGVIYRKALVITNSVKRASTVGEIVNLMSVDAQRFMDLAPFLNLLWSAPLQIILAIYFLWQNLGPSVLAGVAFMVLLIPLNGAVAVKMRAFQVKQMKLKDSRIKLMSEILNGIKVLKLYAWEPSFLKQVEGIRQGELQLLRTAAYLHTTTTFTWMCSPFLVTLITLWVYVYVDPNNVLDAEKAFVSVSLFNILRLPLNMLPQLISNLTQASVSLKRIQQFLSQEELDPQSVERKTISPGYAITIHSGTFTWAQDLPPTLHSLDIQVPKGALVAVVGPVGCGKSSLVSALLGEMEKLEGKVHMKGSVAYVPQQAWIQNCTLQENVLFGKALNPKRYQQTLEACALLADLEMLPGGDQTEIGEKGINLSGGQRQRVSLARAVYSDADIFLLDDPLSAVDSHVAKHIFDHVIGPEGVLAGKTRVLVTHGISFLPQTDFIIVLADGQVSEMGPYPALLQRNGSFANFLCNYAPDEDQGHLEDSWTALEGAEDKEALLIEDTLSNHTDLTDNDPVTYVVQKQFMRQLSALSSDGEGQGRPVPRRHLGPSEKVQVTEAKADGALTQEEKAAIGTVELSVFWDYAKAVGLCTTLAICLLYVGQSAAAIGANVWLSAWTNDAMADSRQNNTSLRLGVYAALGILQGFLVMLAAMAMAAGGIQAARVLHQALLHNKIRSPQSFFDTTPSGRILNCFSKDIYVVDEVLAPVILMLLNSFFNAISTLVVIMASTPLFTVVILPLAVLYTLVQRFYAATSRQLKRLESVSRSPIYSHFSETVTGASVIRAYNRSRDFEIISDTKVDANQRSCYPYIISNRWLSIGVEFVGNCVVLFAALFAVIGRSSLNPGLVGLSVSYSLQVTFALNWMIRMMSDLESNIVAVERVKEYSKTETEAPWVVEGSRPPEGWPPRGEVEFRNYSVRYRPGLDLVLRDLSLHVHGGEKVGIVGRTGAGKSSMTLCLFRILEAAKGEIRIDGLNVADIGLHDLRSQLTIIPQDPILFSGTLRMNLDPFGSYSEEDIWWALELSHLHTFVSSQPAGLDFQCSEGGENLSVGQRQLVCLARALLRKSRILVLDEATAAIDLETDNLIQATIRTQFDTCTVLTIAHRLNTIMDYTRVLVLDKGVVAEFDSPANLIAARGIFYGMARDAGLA

## Oc1cccc(-c2nc(N3CCOCC3)c3oc4ncccc4c3n2)c1 [PI-103]
BCRP
  reduction in fraction of metabolized (fmet) PI-103: 27.6%
CYP1A1
  IC50: 16800 ± 1760 nM
CYP1A1; CYP1A1, 100 μM PI-103
  residual activity: 21.39 % of the negative control
MRP4
  decrease in fmet value of PI-103: 33.8%
CYP2C9
  IC50: 1160 ± 150 nM
  Ki: 560 ± 120 nM
CYP2C9; CYP2C9, 100 μM PI-103
  residual activity: 14.22 % of the negative control
CYP2C9; CYP2C9, tolbutamide
  Type of inhibition: Mixed-type
CYP2C9; CYP2C9, tolbutamide, mixed-type model (selected)
  α: 2.45 ± 0.94
UGT2B15
  inhibitory effect: negligible
CYP3A5
  inhibitory effect: negligible or weak
HeLa cells
  toxicity in HeLa cells: no significant toxicities
p110β
  IC50: 88 nM
[1]
  impact on normal hematopoietic progenitors: little impact
UGT2B4
  inhibitory effect: negligible
CYP2C8
  inhibitory effect: negligible or weak
mice
  toxicity in mice: little toxicity
CYP2A6
  inhibitory effect: negligible or weak
UGT1A6
  IC50: 168000 ± 15300 nM
DNA-PK
  IC50: […]
p110γ
  IC50: 150 nM
UGT2B10
  inhibitory effect: negligible
UGT1A10
  inhibitory effect: negligible
p110δ
  IC50: […]
UGT2B7
  IC50: 1590 ± 210 nM
  Ki: 1350 ± 150 nM
UGT2B7; UGT2B7, 4-MU
  Type of inhibition: Noncompetitive
MRP1
  reduction in fmet value: 29.2%
CYP2C19
  IC50: 590 ± 60 nM
  Ki: 530 ± 30 nM
CYP2C19; CYP2C19, 100 μM PI-103
  residual activity: 14.67 % of the negative control
CYP2C19; CYP2C19, mephenytoin
  Type of inhibition: Noncompetitive
CYP3A4
  inhibitory effect: negligible or weak
UGT2B17
  inhibitory effect: negligible
MRP3
  alteration in fmet value of PI-103: 9.2%
UGT1A8
  inhibitory effect: negligible
UGT1A1
  inhibitory effect: negligible
